In ChEMBL document CHEMBL4627263, “Hi-JAK-ing the ubiquitin system: The design and physicochemical optimisation of JAK PROTACs” (Bioorg Med Chem, 2020):
Activity calls are given as the source filed them. The calls are words filed in the database; no cut-off is given here.

Experiments:
[1] = target: T1, E3 ubiquitin-protein ligase XIAP/Tyrosine-protein kinase JAK1 (Homo sapiens) (UniProt P23458+P98170); assay: Protac activity at IAP/JAK1 in human THP1 cells assessed as increase in JAK1 degradation up to 10 uM after 24 hrs by Western blot analysis; assay type: cell-based; settings: THP-1
T1 sequence (P23458 whole entry, looked up): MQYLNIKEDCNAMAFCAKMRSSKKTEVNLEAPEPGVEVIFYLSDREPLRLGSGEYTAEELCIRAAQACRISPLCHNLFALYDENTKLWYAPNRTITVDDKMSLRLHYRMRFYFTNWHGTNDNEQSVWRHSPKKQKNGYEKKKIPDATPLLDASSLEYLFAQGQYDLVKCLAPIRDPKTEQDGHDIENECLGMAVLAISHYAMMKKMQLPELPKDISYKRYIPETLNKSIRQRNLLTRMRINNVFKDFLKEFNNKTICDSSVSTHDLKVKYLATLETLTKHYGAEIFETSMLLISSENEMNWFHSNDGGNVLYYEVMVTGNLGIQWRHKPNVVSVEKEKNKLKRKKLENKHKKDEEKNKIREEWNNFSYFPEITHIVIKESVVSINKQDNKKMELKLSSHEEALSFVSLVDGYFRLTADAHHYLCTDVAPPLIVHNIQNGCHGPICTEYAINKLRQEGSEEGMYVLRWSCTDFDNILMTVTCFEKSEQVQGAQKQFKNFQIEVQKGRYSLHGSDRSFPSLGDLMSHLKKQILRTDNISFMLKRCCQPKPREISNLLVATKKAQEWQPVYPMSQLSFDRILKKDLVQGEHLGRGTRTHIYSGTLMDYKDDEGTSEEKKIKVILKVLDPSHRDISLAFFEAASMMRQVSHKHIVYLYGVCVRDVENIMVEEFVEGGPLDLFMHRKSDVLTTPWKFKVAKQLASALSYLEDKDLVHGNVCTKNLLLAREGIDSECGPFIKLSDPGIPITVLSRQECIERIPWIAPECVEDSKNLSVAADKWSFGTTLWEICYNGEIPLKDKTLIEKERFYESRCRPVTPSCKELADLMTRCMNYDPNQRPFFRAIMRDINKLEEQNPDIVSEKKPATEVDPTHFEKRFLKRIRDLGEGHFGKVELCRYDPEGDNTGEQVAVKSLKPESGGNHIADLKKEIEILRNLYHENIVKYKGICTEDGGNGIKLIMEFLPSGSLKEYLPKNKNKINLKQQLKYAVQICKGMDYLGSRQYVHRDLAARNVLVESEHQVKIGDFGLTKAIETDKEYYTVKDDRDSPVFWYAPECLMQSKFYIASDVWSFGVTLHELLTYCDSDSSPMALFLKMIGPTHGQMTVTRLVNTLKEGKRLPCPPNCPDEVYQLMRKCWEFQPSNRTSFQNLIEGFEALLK
T1 sequence (P98170 whole entry, looked up): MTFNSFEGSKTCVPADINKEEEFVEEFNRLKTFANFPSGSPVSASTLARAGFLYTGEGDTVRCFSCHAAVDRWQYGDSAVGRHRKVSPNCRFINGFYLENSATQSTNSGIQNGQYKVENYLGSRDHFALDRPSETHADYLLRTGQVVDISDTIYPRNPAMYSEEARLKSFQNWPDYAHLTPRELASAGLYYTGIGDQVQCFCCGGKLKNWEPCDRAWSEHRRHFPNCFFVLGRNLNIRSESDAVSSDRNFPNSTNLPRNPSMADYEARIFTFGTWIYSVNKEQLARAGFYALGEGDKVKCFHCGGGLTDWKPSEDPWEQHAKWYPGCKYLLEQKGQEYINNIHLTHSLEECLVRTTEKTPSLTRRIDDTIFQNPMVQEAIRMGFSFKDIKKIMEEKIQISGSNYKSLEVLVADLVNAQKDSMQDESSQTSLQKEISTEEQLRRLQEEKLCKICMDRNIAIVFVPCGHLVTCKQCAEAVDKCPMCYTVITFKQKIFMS
Procedure, shortened: (§1)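 Unstimulated THP-1 cells were exposed to PROTAC across 0.6–10 µM for 24 h. JAK1/JAK2 levels were read by automated Western blot using antibodies detecting only unphosphorylated JAK. % degradation is relative to basal levels in DMSO-treated cells, as the mean of separate experiments (n ≥ 3). Significance was assessed by one-tailed Student's t-test at each concentration.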

[2] = Lipophilicity, log D of the compound at pH 7.4 by chromatographic method; assay type: physicochemical; settings: buffer
[3] = target: T2, E3 ubiquitin-protein ligase XIAP/Tyrosine-protein kinase JAK2 (Homo sapiens) (UniProt O60674+P98170); assay: Protac activity at IAP/JAK2 in human THP1 cells assessed as increase in JAK2 degradation up to 10 uM after 24 hrs by Western blot analysis relative to control; assay type: cell-based; settings: THP-1; procedure, shortened: as §1
T2 sequence (O60674 whole entry, looked up): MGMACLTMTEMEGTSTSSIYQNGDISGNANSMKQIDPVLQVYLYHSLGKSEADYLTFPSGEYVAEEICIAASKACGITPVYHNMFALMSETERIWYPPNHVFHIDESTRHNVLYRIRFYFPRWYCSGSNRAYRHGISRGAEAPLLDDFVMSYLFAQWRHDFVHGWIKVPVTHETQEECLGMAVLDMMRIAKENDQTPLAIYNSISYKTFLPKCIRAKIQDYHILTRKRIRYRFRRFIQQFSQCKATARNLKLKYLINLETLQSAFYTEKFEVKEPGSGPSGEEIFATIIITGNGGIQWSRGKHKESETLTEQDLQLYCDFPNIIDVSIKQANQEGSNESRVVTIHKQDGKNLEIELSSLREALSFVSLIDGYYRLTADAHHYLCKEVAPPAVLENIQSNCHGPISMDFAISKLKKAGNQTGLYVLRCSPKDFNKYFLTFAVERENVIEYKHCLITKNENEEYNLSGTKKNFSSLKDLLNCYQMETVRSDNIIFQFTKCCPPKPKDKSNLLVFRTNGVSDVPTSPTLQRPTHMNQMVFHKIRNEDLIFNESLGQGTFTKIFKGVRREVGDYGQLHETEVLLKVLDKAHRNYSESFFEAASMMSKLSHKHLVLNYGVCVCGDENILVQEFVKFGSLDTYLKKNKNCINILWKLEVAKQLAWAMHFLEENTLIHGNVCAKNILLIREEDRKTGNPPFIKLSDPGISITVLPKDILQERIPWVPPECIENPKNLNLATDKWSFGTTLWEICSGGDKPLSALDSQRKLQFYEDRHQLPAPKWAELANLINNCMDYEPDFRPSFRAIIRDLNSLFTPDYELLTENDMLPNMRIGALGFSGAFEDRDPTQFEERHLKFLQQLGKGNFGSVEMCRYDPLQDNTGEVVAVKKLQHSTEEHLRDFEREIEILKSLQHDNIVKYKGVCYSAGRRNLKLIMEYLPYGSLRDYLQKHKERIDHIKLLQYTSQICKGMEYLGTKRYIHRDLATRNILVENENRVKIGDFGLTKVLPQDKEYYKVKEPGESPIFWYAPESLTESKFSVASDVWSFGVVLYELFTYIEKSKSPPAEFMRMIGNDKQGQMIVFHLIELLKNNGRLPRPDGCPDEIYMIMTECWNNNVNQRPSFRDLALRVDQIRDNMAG
T2 sequence (P98170 whole entry, looked up): as the sequence (P98170 whole entry, looked up) above

[4] = target: T1, E3 ubiquitin-protein ligase XIAP/Tyrosine-protein kinase JAK1 (Homo sapiens); assay: Protac activity at IAP/JAk1 in human PBMC cells assessed as reduction in IL2-induced IFNgamma production measured after 1 hr; assay type: cell-based
Procedure, shortened: (§2)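 Human PBMCs were given a 1 h compound incubation in the IL-2-stimulated assay, with IFNγ signalling as the cellular potency readout, reported as pIC50.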

[5] = target: T2, E3 ubiquitin-protein ligase XIAP/Tyrosine-protein kinase JAK2 (Homo sapiens); assay: Protac activity at IAP/JAK2 in human THP1 cells assessed as increase in JAK2 degradation at 10 uM after 24 hrs by Western blot analysis relative to control; assay type: cell-based; settings: THP-1; procedure, shortened: as §1
[6] = target: T1, E3 ubiquitin-protein ligase XIAP/Tyrosine-protein kinase JAK1 (Homo sapiens); assay: Protac activity at IAP/JAK1 in human THP1 cells assessed as increase in JAK1 degradation at 10 uM after 24 hrs by Western blot analysis; assay type: cell-based; settings: THP-1; procedure, shortened: as §1
[7] = target: Tyrosine-protein kinase JAK2 (Homo sapiens, UniProt O60674); assay: Inhibition of JAK2 (unknown origin)
Sequence of Tyrosine-protein kinase JAK2 (O60674 whole entry): as the sequence (O60674 whole entry, looked up) above
Procedure, shortened: (§3)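 Isolated biochemical JAK enzyme assays. pIC50 values are means of multiple separate experiments (n ≥ 2).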

[8] = organism: Homo sapiens; assay: Selectivity ratio, difference between pIC50 for JAK1 (unknown origin) to pIC50 for inhibition of JAK1/JAK3 in human PBMC cells assessed as reduction in IL2-induced IFNgamma production; assay type: cell-based
Procedure, shortened: (§4)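 Permeability surrogate calculated as drop-off = 10^(biochemical JAK1 or JAK3 pIC50 − IL2 PBMC pIC50). The cellular step used a 1 h incubation.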

[9] = organism: Homo sapiens; assay: Selectivity ratio, difference between pIC50 for JAK3 (unknown origin) to pIC50 for inhibition of JAK1/JAK3 in human PBMC cells assessed as reduction in IL2-induced IFNgamma production; assay type: cell-based; procedure, shortened: as §4
[10] = target: Tyrosine-protein kinase JAK1 (Homo sapiens, UniProt P23458); assay: Inhibition of JAK1 (unknown origin); procedure, shortened: as §3
Sequence of Tyrosine-protein kinase JAK1 (P23458 whole entry): as the sequence (P23458 whole entry, looked up) above

[11] = target: T3, Tyrosine-protein kinase JAK3 (Homo sapiens, UniProt P52333); assay: Inhibition of JAK3 (unknown origin); procedure, shortened: as §3
T3 sequence (P52333 whole entry): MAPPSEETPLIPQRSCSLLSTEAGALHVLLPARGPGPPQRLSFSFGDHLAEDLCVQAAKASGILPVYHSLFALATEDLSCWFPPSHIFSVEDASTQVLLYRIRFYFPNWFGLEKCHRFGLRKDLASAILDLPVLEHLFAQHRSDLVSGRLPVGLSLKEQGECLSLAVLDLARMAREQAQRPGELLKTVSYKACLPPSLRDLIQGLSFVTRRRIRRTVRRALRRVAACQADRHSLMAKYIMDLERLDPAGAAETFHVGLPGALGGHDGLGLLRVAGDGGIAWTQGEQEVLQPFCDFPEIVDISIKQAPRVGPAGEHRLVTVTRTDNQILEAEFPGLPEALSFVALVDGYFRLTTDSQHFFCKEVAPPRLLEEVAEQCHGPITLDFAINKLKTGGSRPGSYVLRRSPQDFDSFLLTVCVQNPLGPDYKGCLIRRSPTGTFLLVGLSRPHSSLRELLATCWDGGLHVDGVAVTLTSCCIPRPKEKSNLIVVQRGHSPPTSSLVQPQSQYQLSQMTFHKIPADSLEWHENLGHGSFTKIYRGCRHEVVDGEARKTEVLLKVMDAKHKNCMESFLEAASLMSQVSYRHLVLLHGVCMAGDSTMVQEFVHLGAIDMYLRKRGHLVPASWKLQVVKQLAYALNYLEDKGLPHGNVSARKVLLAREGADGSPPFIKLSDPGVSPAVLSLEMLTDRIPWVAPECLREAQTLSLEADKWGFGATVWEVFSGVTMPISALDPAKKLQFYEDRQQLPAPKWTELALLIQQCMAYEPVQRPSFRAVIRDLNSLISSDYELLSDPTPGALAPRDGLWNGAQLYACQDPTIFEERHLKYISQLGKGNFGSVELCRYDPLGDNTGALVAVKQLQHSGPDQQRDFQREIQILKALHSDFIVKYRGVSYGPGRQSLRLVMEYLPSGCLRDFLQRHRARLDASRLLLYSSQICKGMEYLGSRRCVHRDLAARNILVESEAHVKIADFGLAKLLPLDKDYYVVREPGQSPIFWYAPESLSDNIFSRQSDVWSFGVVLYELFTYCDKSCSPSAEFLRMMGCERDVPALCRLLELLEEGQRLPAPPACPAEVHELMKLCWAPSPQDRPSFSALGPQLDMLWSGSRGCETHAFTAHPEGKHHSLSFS

[12] = target: JAK3/JAK1 (Homo sapiens, UniProt P23458+P52333); assay: Inhibition of JAK1/JAK3 in human PBMC cells assessed as reduction in IL2-induced IFNgamma production; assay type: cell-based; procedure, shortened: as §2
Sequence of JAK3/JAK1 (P23458 whole entry, one chain of several): as the sequence (P23458 whole entry, looked up) above

[13] = target: T1, E3 ubiquitin-protein ligase XIAP/Tyrosine-protein kinase JAK1 (Homo sapiens); assay: Protac activity at IAP/JAK1 in human THP1 cells assessed as increase in JAK1 degradation at 5 uM after 24 hrs by Western blot analysis relative to control; assay type: cell-based; settings: THP-1; procedure, shortened: as §1
[14] = target: T1, E3 ubiquitin-protein ligase XIAP/Tyrosine-protein kinase JAK1 (Homo sapiens); assay: Protac activity at IAP/JAK1 in human THP1 cells assessed as increase in JAK1 degradation at 5 uM after 24 hrs in presence of IAP ligand by Western blot analysis; assay type: cell-based; settings: THP-1
Procedure, shortened: (§5)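 Unstimulated THP-1 cells were co-treated for 24 h with PROTAC and increasing concentrations of free, active IAP ligand. JAK1/JAK2 protein was quantified by automated Western blot against DMSO-treated basal levels, as the mean of n ≥ 3 separate experiments. Significance was assessed by one-tailed t-test.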

[15] = target: T2, E3 ubiquitin-protein ligase XIAP/Tyrosine-protein kinase JAK2 (Homo sapiens); assay: Protac activity at IAP/JAK2 in human THP1 cells assessed as increase in JAK2 degradation at 5 uM after 24 hrs in presence of IAP ligand by Western blot analysis; assay type: cell-based; settings: THP-1; procedure, shortened: as §5
[16] = target: T2, E3 ubiquitin-protein ligase XIAP/Tyrosine-protein kinase JAK2 (Homo sapiens); assay: Protac activity at IAP/JAK2 in human THP1 cells assessed as increase in JAK2 ubiquitination by immunoprecipitation assay; assay type: cell-based; settings: THP-1
[17] = target: T2, E3 ubiquitin-protein ligase XIAP/Tyrosine-protein kinase JAK2 (Homo sapiens); assay: Protac activity at IAP/JAK2 in human THP1 cells assessed as increase in JAK2 degradation in presence of proteasome inhibitor MG132 by immunoprecipitation assay; assay type: cell-based; settings: THP-1
[18] = target: T2, E3 ubiquitin-protein ligase XIAP/Tyrosine-protein kinase JAK2 (Homo sapiens); assay: Protac activity at IAP/JAK2 in human THP1 cells assessed as increase in JAK2 degradation at 5 uM after 24 hrs by Western blot analysis relative to control; assay type: cell-based; settings: THP-1; procedure, shortened: as §1
[19] = target: T1, E3 ubiquitin-protein ligase XIAP/Tyrosine-protein kinase JAK1 (Homo sapiens); assay: Protac activity at IAP/JAK1 in human THP1 cells assessed as increase in JAK1 degradation in presence of proteasome inhibitor MG132 by immunoprecipitation assay; assay type: cell-based; settings: THP-1

| Compound | Activity [1] | chromatographic logD [2] | Activity [3] | Activity [4] | Activity [13] | Activity [18] | further results |
| --- | --- | --- | --- | --- | --- | --- | --- |
| CN[C@@H](C)C(=O)N[C@H](C(=O)N1C[C@@H](NC(=O)COCCOCCOCCOCCN2CCN(CCCOc3ccc(-c4cnc5cccc(-c6cc(F)c(CN7CCS(=O)(=O)CC7)c(F)c6)c5n4)cc3OC)CC2)C[C@H]1C(=O)N[C@@H]1CCCc2ccccc21)C1CCCCC1 | Active | 5 to 8 | < 35% | inactive | – | – | – |
| CN[C@@H](C)C(=O)N[C@H](C(=O)N1C[C@@H](NC(=O)CCCCCCCCCn2cc(Nc3ncc(Cl)c(NCc4cc(F)ccc4F)n3)cn2)C[C@H]1C(=O)N[C@@H]1CCCc2ccccc21)C1CCCCC1 | Active | 5 to 8 | < 35% | inactive | – | – | – |
| CN[C@@H](C)C(=O)N[C@H](C(=O)N1C[C@@H](NC(=O)COCCOCCOCCOCCn2cc(Nc3ncc(Cl)c(NCc4cc(F)ccc4F)n3)cn2)C[C@H]1C(=O)N[C@@H]1CCCc2ccccc21)C1CCCCC1 | Active | 5 to 8 | < 35% | inactive | – | – | – |
| CN[C@@H](C)C(=O)N[C@H](C(=O)N1C[C@@H](NC(=O)CCCCCCCCCOc2cc(F)cc(CNc3nc(Nc4cnn(C)c4)ncc3Cl)c2F)C[C@H]1C(=O)N[C@@H]1CCCc2ccccc21)C1CCCCC1 | Active | 5 to 8 | < 35% | inactive | – | – | Activity [5]: inactive; Activity [6]: inactive |
| OCCn1cc(Nc2ncc(Cl)c(NCc3cc(F)ccc3F)n2)cn1 | – | 3.5 | – | – | – | – | IC50 [7]: 0.316 nM; Selectivity ratio [8]: > 50; Selectivity ratio [9]: 8; IC50 [10]: < 0.158 nM; IC50 [11]: 1 nM; IC50 [12]: 7.94 nM |
| CN[C@@H](C)C(=O)N[C@H](C(=O)N1C[C@@H](NC(=O)CCCCCCCCCN2CCN(CCCOc3ccc(-c4cnc5cccc(-c6cc(F)c(CN7CCS(=O)(=O)CC7)c(F)c6)c5n4)cc3OC)CC2)C[C@H]1C(=O)N[C@@H]1CCCc2ccccc21)C1CCCCC1 | Active | 5 to 8 | < 35% | inactive | 48% | 65% | Activity [14]: inactive; Activity [15]: inactive; Activity [16]: Active; Activity [17]: inactive; Activity [19]: inactive |
| CN[C@@H](C)C(=O)N[C@H](C(=O)N1C[C@@H](NC(=O)COCCOCCOCCOCCOc2cc(F)cc(CNc3nc(Nc4cnn(C)c4)ncc3Cl)c2F)C[C@H]1C(=O)N[C@@H]1CCCc2ccccc21)C1CCCCC1 | Active | 5 to 8 | < 35% | inactive | – | – | – |
| CN[C@H](C)C(=O)N[C@@H](C(=O)N1C[C@H](NC(=O)CCCCCCCCCN2CCN(CCCOc3ccc(-c4cnc5cccc(-c6cc(F)c(CN7CCS(=O)(=O)CC7)c(F)c6)c5n4)cc3OC)CC2)C[C@@H]1C(=O)N[C@H]1CCCc2ccccc21)C1CCCCC1 | – | – | – | – | inactive | inactive | – |
| COc1cc(-c2cnc3cccc(-c4cc(F)c(CN5CCS(=O)(=O)CC5)c(F)c4)c3n2)ccc1OCCCN1CCOCC1 | – | 6 | – | – | inactive | inactive | IC50 [7]: 0.251 nM; Activity [14]: inactive; Selectivity ratio [8]: 40; Activity [15]: inactive; Selectivity ratio [9]: 40; IC50 [10]: 7.94 nM; IC50 [11]: 7.94 nM; IC50 [12]: 316 nM |
